Published values collected from several papers.
Protocols differ between the studies behind these lines.
Medium: plasma
Route: oral

With `CO[C@H]1CC[C@H](N2C(=O)CNc3ncc(-c4ccc(C(C)(C)O)nc4)nc32)CC1` the Vd/F was 236 L (human; 60 mg, patients).
`c1cnc2ccc(Nc3nc(NC4CC4)c4nc[nH]c4n3)cc2c1` has a Vd/F of 546 L (human; 400 mg/m², patients).
The Vd/F of `COc1cc(C(=O)NC2CCN(C)CC2)c(F)cc1Nc1ncc(C(F)(F)F)c(Oc2cccc3c2C(=O)N(C)C3)n1` is reported as 236 L (human; 100 mg, single dose, patients).
`N#CN1C[C@H](n2nc(-c3ccc(Oc4ccc(Cl)cn4)cc3)c(C(N)=O)c2N)CCC12CC2` gave a Vd/F of 1060 L (human; 600 mg, fasted).
For `CCOc1cc2ncc(C#N)c(Nc3ccc(OCc4ccccn4)c(Cl)c3)c2cc1NC(=O)/C=C/[C@H]1CCCN1C`, the Vd/F was 4110 L (human; 80 mg, single dose).
With `C[C@@H](c1ccc2nccn2c1)n1nnc2ncc(-c3cnn(C)c3)nc21` the Vd/F was 310 L (human; 200 mg).
With `COc1ccc([C@@H]2CN(C(=O)[C@@H](O)CO)C[C@@]2(C)[C@@H](C)O)cc1OC1CN(c2ccc(C)cn2)C1` the Vd/F was 40.7 L (human; 0.5 mg, single dose, healthy volunteers).
For `CC(C)(Sc1ccncc1-c1ccc(C#N)c2ccccc12)C(=O)O`, the Vd/F was 394 L (male human; 2 mg, single dose, fasted, healthy volunteers).
The Vd/F of `NC[C@@](O)(c1ccc(Cl)cc1)c1ccc(-c2cn[nH]c2)cc1` is reported as 1400 L (human; 5 mg, patients).
For `Cc1cc(Nc2cc(N3CCN(C)CC3)nc(/C=C/c3ccccc3)n2)n[nH]1`, the Vd/F was 847 L (human; 120 mg/m², multiple doses, patients).
`CCOc1ccc(Cc2cc([C@@H]3O[C@H](CO)[C@@H](O)[C@H](O)[C@H]3O)ccc2Cl)cc1` has a Vd/F of 320 L (human; 10 mg, multiple doses, steady state).
`C[C@@]1(c2cc(NC(=O)c3ccc(C#N)cn3)ccc2F)C=CSC(N)=N1` has a Vd/F of 276 L (human; 30 mg, single dose).
